Results reported in ChEMBL document CHEMBL3864131, “Development, synthesis and structure-activity-relationships of inhibitors of the macrophage infectivity potentiator (Mip) proteins of Legionella pneumophila and Burkholderia pseudomallei” (Bioorg Med Chem, 2016).

Key:
[1] = target: Outer membrane protein MIP (Legionella pneumophila, UniProt Q70YI1)
in vitro = conditions: mouse, J774.1 cells
[2] = Stability of the compound in methanol/HEPES buffer at pH 7.8 at 40 degC for 24 hrs by HPLC analysis; format: physicochemical; conditions: read-out: Stability
Procedure, shortened: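 Compound dilutions incubated for 24 h in methanol with 10 mM HEPES buffer (pH 7.8) at 25 °C and 40 °C. HPLC analysis was done at 0 and 24 h to give the percentage of intact compound remaining.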

[3] = Metabolic stability in mouse J774.1 cells at 37 degC after 1 hr by HPLC analysis; format: ADME, cell-based; conditions: read-out: Stability
Procedure, shortened: (§1)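 Compound incubated with J774.1 murine macrophages in RPMI medium at 37 °C, sampled at 0, 1 and 24 h, and the remaining compound quantified by HPLC.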

[4] = Metabolic stability in mouse J774.1 cells at 37 degC after 24 hrs by HPLC analysis; format: ADME, cell-based; conditions: read-out: Stability
Procedure, shortened: as §1

[5] = Stability in human plasma after 1 hr by HPLC analysis; format: ADME, cell-free
Procedure, shortened: (§2)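 Compound incubated in human plasma and sampled at 1, 4 and 24 h. The decrease in compound concentration was followed by HPLC.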

[6] = Stability in human plasma after 4 hrs by HPLC analysis; format: ADME, cell-free
Procedure, shortened: as §2

[7] = Stability in human plasma after 24 hrs by HPLC analysis; format: ADME, cell-free
Procedure, shortened: as §2

Sequence of Outer membrane protein MIP (Q70YI1 21-233 limits assumed): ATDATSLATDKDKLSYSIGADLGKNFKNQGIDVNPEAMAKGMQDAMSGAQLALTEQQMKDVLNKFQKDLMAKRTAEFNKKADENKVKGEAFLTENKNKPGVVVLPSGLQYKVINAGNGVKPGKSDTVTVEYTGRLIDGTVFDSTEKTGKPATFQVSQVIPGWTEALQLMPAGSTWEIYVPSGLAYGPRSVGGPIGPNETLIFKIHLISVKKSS

| SMILES | IC50 [1] [µM] | IC50 at 24 h (in vitro) [µM] | remaining at 24 h [2] [%] | remaining at 1 h [3] [%] | remaining at 24 h [4] [%] | Stability [5] [%] | Stability [6] [%] | Stability [7] [%] |
| --- | --- | --- | --- | --- | --- | --- | --- | --- |
| O=C(OCCCc1cccnc1)C1CCCCN1S(=O)(=O)Cc1ccc([N+](=O)[O-])cc1 (racemic) | 3.9 | 56.7 |  |  |  |  |  |  |
| COc1cc(CCCOC(=O)[C@@H]2CCCCN2S(=O)(=O)Cc2ccccc2)cc(OC)c1OC |  |  | 99 |  |  |  |  |  |
| CC(C)Nc1cccc(CS(=O)(=O)N2CCCCC2C(=O)OCCCc2cccnc2)c1 (racemic) | 41.5 | 57.4 |  |  |  |  |  |  |
| COc1cc(C(=O)NC[C@H](C)OC(=O)[C@@H]2CCCCN2S(=O)(=O)Cc2ccccc2)cc(OC)c1OC | 2.2 | > 100 |  |  |  |  |  |  |
| O=C(C(=O)N1CCCC[C@H]1C(=O)OCCCc1cccnc1)c1ccccc1 | 142 | 88.1 |  |  |  |  |  |  |
| O=C(NCCOC(=O)[C@@H]1CCCCN1S(=O)(=O)Cc1ccccc1)c1cccnc1 | 11.4 | > 100 |  | 82 | 81 | 5 | 20 | 50 |
| O=C(OCCCc1cccnc1)[C@@H]1CCCCN1S(=O)(=O)Cc1ccccc1 | 5.8 | > 100 | 99 |  |  |  |  |  |
| O=C(OCCCc1cccnc1)C1CCCCN1S(=O)(=O)Cc1cccc([N+](=O)[O-])c1 (racemic) | 8.7 | 46.7 |  |  |  |  |  |  |
| Nc1ccc(CS(=O)(=O)N2CCCCC2C(=O)OCCCc2cccnc2)cc1 (racemic) | 21.4 | > 100 |  |  |  |  |  |  |
| C[C@@H](CNC(=O)c1cccnc1)OC(=O)[C@@H]1CCCCN1S(=O)(=O)Cc1ccccc1 | 3.5 | > 100 | > 95 | 95 | 97 |  |  |  |
| O=C(OCCCc1cccnc1)C1CCCCN1C(=O)COc1ccc(Cl)cc1 (racemic) | 89.3 | 50.9 |  |  |  |  |  |  |
| CC(C)NC(=O)[C@@H]1CCCCN1S(=O)(=O)Cc1ccccc1 | > 100 | > 100 | > 95 |  |  |  |  |  |
| COCCOc1cc(OCCOC)cc(C(=O)OCCOC(=O)[C@@H]2CCCCN2S(=O)(=O)Cc2ccccc2)c1 | 8.6 | > 80 | 85 | 98 | 59 |  |  |  |
| O=C(OCCCc1cccnc1)C1CCCCN1S(=O)(=O)Cc1ccccc1 (racemic) | 10.7 | > 100 |  |  |  |  |  |  |
| O=C(OCCCc1cccnc1)[C@@H]1CCCCN1S(=O)(=O)Cc1cccc(Cl)c1 | 7.5 | 43.3 |  |  |  |  |  |  |
| O=C(OCCOc1cccnc1)[C@@H]1CCCCN1S(=O)(=O)Cc1ccccc1 | 7.7 | > 100 | > 95 | 88 | 77 |  |  |  |
| CC(C)OC(=O)C1CCCCN1S(=O)(=O)Cc1ccccc1 (racemic) | 79.2 | > 100 | > 95 |  |  |  |  |  |
| O=C(OCCCc1cccnc1)[C@@H]1CCCCN1S(=O)(=O)Cc1cccc([N+](=O)[O-])c1 | 7.9 | 48.2 |  |  |  |  |  |  |
| COCCOc1cc(OCCOC)cc(C(=O)NCCOC(=O)[C@@H]2CCCCN2S(=O)(=O)Cc2ccccc2)c1 | 5.6 | > 100 | > 95 |  |  |  |  |  |
| Nc1cccc(CS(=O)(=O)N2CCCCC2C(=O)OCCCc2cccnc2)c1 (racemic) | > 100 | 62.3 |  |  |  |  |  |  |
| O=C(OCCOC(=O)[C@@H]1CCCCN1S(=O)(=O)Cc1ccccc1)c1cccnc1 | 2.6 | > 100 | 40 | 82 | 50 |  |  |  |
| C[C@H](CNC(=O)c1cccnc1)OC(=O)[C@@H]1CCCCN1S(=O)(=O)Cc1ccccc1 (single isomer, unassigned) | 11.5 | > 100 |  |  |  |  |  |  |
| O=C(OCCO)C1CCCCN1S(=O)(=O)Cc1ccccc1 (racemic) | 94 | > 100 | > 95 | 95 | 86 |  |  |  |
| O=C(OCCCc1cccnc1)[C@@H]1CCCCN1S(=O)(=O)Cc1ccc(Cl)cc1 | 2.4 | 33.6 |  |  |  |  |  |  |
| COc1cc(C(=O)NCCOC(=O)[C@@H]2CCCCN2S(=O)(=O)Cc2ccccc2)ccc1O | 3.2 | > 100 |  |  |  |  |  |  |
| CC(C)Nc1ccc(CS(=O)(=O)N2CCCCC2C(=O)OCCCc2cccnc2)cc1 (racemic) | 44.5 | 44.3 |  |  |  |  |  |  |
| O=C(OCCCc1cccnc1)[C@@H]1CCCCN1S(=O)(=O)Cc1ccc(F)cc1 | 5.7 | > 100 | > 95 |  |  |  |  |  |
